Test results: ChEMBL document CHEMBL2086261, “A focused sulfated glycoconjugate Ugi library for probing heparan sulfate-binding angiogenic growth factors” (Bioorg Med Chem Lett, 2012)

Legend:
[1] = target: Fibroblast growth factor 2 (Homo sapiens, UniProt P09038); experiment: Binding affinity to FGF2 by surface plasmon resonance-based solution affinity assay
In short: (§1)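 Dissociation constants (Kd) for ligand binding to FGF-1, FGF-2 and VEGF were determined by an SPR solution affinity assay. Some entries come from a single measurement only.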

[2] = target: Fibroblast growth factor 1 (Homo sapiens, UniProt P05230); experiment: Binding affinity to FGF1 by surface plasmon resonance-based solution affinity assay; in short: as §1
[3] = target: T1, Vascular endothelial growth factor A, long form (Homo sapiens, UniProt P15692); experiment: Binding affinity to VEGF by surface plasmon resonance-based solution affinity assay; in short: as §1
T1 sequence (P15692 whole entry): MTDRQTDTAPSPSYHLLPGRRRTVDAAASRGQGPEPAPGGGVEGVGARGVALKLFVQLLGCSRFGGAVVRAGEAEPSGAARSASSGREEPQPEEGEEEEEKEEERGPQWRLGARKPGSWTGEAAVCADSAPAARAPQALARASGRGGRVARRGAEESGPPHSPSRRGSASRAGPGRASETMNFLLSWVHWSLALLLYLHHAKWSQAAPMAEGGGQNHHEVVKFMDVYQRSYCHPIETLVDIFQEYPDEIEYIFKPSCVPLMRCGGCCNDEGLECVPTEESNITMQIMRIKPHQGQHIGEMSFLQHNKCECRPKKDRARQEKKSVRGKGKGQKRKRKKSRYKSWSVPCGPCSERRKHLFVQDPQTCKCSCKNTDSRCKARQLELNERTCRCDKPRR

Chain of Fibroblast growth factor 1 (P05230 whole entry): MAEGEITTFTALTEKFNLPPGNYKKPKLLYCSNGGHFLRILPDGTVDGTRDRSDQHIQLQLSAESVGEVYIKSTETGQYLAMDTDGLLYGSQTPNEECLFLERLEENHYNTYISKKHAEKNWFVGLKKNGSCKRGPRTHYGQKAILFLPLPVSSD
Chain of Fibroblast growth factor 2 (P09038 143-288 limits assumed): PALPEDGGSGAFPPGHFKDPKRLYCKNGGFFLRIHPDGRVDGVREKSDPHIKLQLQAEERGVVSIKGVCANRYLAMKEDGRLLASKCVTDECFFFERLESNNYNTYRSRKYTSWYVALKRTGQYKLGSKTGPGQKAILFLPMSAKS

| SMILES | Kd [1] | Kd [2] | Kd [3] |
| --- | --- | --- | --- |
| CO[C@H]1O[C@H](CNC(=O)CN(CCc2ccccc2)C(C)=O)[C@@H](OS(=O)(=O)O)[C@H](OS(=O)(=O)O)[C@@H]1OS(=O)(=O)O | 680 µM | 224 µM | 109 µM |
| CO[C@H]1O[C@H](CNC(=O)CN(C(C)=O)C2CCCCC2)[C@@H](OS(=O)(=O)O)[C@H](OS(=O)(=O)O)[C@@H]1OS(=O)(=O)O | 413 µM | 310 µM | 1700 µM |
| CO[C@H]1O[C@H](CNC(=O)CN(C(C)=O)C2CCCCCC2)[C@@H](OS(=O)(=O)O)[C@H](OS(=O)(=O)O)[C@@H]1OS(=O)(=O)O | 410 µM | 370 µM | 3000 µM |
| CO[C@H]1O[C@H](CNC(=O)CN(C(C)=O)C2CCCCCCCCCCC2)[C@@H](OS(=O)(=O)O)[C@H](OS(=O)(=O)O)[C@@H]1OS(=O)(=O)O | 480 µM | 265 µM | 1200 µM |
| CCCCC1CCC(N(CC(=O)NC[C@H]2O[C@H](OC)[C@@H](OS(=O)(=O)O)[C@@H](OS(=O)(=O)O)[C@@H]2OS(=O)(=O)O)C(C)=O)CC1 (stereo not given in full) | 540 µM | 243 µM | 1000 µM |
| CO[C@H]1O[C@H](CNC(=O)CN(CCOS(=O)(=O)O)C(C)=O)[C@@H](OS(=O)(=O)O)[C@H](OS(=O)(=O)O)[C@@H]1OS(=O)(=O)O | 240 µM | 95 µM | 280 µM |
| CCN(CC(=O)NC[C@H]1O[C@H](OC)[C@@H](OS(=O)(=O)O)[C@@H](OS(=O)(=O)O)[C@@H]1OS(=O)(=O)O)C(=O)COS(=O)(=O)O | – | 174 µM | 512 µM |
| CCN(CC(=O)NC[C@H]1O[C@H](OC)[C@@H](OS(=O)(=O)O)[C@@H](OS(=O)(=O)O)[C@@H]1OS(=O)(=O)O)C(=O)CCC(=O)O | 291 µM | 338 µM | 207 µM |
| CCN(CC(=O)NC[C@H]1O[C@H](OC)[C@@H](OS(=O)(=O)O)[C@@H](OS(=O)(=O)O)[C@@H]1OS(=O)(=O)O)C(=O)CCCCC(=O)O | 480 µM | 160 µM | 104 µM |
| CCN(CC(=O)NC[C@H]1O[C@H](OC)[C@@H](OS(=O)(=O)O)[C@@H](OS(=O)(=O)O)[C@@H]1OS(=O)(=O)O)C(=O)CCCCCCCCCOS(=O)(=O)O | 240 µM | 111 µM | 545 µM |
| CCN(CC(=O)NC[C@H]1O[C@H](OC)[C@@H](OS(=O)(=O)O)[C@@H](OS(=O)(=O)O)[C@@H]1OS(=O)(=O)O)C(=O)c1ccccc1 | 480 µM | 366 µM | 1100 µM |
| CCN(CC(=O)NC[C@H]1O[C@H](OC)[C@@H](OS(=O)(=O)O)[C@@H](OS(=O)(=O)O)[C@@H]1OS(=O)(=O)O)C(=O)CCc1ccccc1 | – | – | 596 µM |
| CC(=O)N(CC(=O)NCCO[C@H]1O[C@H](COS(=O)(=O)O)[C@@H](OS(=O)(=O)O)[C@H](OS(=O)(=O)O)[C@@H]1OS(=O)(=O)O)c1ccccc1 | 240 µM | 97 µM | 402 µM |
| O=C(CNC(=O)Cc1cccc(Cl)c1)NCCO[C@H]1O[C@H](COS(=O)(=O)O)[C@@H](OS(=O)(=O)O)[C@H](OS(=O)(=O)O)[C@@H]1OS(=O)(=O)O | 837 µM | 170 µM | 91 µM |
| CCN(CC(=O)NCCO[C@H]1O[C@H](COS(=O)(=O)O)[C@@H](OS(=O)(=O)O)[C@H](OS(=O)(=O)O)[C@@H]1OS(=O)(=O)O)C(=O)CCCCC(=O)O | 188 µM | 44 µM | 81 µM |
| CO[C@H]1O[C@H](CN=[N+]=[N-])[C@@H](OS(=O)(=O)O)[C@H](OS(=O)(=O)O)[C@@H]1OS(=O)(=O)O | 210 µM | 343 µM | 630 µM |
| CO[C@H]1O[C@H](COS(=O)(=O)O)[C@@H](OS(=O)(=O)O)[C@H](OS(=O)(=O)O)[C@@H]1OS(=O)(=O)O | – | – | 198 µM |

Continued by falling Kd [3], values first:

| Kd [1] | Kd [2] | Kd [3] | SMILES |
| --- | --- | --- | --- |
| 400 µM | 500 µM | 81 µM | CCN(CC(=O)NC[C@H]1O[C@H](OC)[C@@H](OS(=O)(=O)O)[C@@H](OS(=O)(=O)O)[C@@H]1OS(=O)(=O)O)C(=O)CCCc1ccccc1 |
| 192 µM | 140 µM | 77 µM | CO[C@H]1O[C@H](CNC(=O)CN(Cc2ccccc2)C(C)=O)[C@@H](OS(=O)(=O)O)[C@H](OS(=O)(=O)O)[C@@H]1OS(=O)(=O)O |
| 287 µM | 25 µM | 76.6 µM | CC(=O)N(CC(=O)NCCO[C@H]1O[C@H](COS(=O)(=O)O)[C@@H](OS(=O)(=O)O)[C@H](OS(=O)(=O)O)[C@@H]1OS(=O)(=O)O)Cc1ccccc1 |
| 480 µM | 196 µM | 76 µM | CO[C@H]1O[C@H](CNC(=O)CN(C(C)=O)c2ccccc2)[C@@H](OS(=O)(=O)O)[C@H](OS(=O)(=O)O)[C@@H]1OS(=O)(=O)O |
| 157 µM | 20 µM | 50 µM | CCN(CC(=O)NCCO[C@H]1O[C@H](COS(=O)(=O)O)[C@@H](OS(=O)(=O)O)[C@H](OS(=O)(=O)O)[C@@H]1OS(=O)(=O)O)C(=O)CCCCCCCCCOS(=O)(=O)O |
| 430 µM | 37 µM | 45.3 µM | CO[C@H]1O[C@H](CNC(=O)CNC(=O)Cc2cccc(Cl)c2)[C@@H](OS(=O)(=O)O)[C@H](OS(=O)(=O)O)[C@@H]1OS(=O)(=O)O |
| 122 µM | 43 µM | 40 µM | CCN(CC(=O)NCCO[C@H]1O[C@H](COS(=O)(=O)O)[C@@H](OS(=O)(=O)O)[C@H](OS(=O)(=O)O)[C@@H]1OS(=O)(=O)O)C(=O)CCC(=O)O |
| 113 µM | 11.8 µM | 29 µM | CC(=O)N(CCc1ccccc1)CC(=O)NCCO[C@H]1O[C@H](COS(=O)(=O)O)[C@@H](OS(=O)(=O)O)[C@H](OS(=O)(=O)O)[C@@H]1OS(=O)(=O)O |
